Laboratory results: ChEMBL document CHEMBL3813595, “Discovery of novel 5,6,7,8-tetrahydro[1,2,4]triazolo[4,3-a]pyridine derivatives as γ-secretase modulators (Part 2)” (Bioorg Med Chem, 2016)

Assays:
[1] = Lipophilicity, logD of compound at pH 7.4 by retention time-based reverse phase chromatographic analysis; assay type: physicochemical; details: buffer
[2] = Drug uptake in C57BL/6J mouse cortex at 6 mg/kg, po after 3 hrs by LC/MS/MS analysis; assay type: ADME, organism-based; details: read-out: Drug uptake
Outline: (§1)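 Male C57BL/6J mice, 9 weeks old, fed, n = 3, given a single oral dose of 6 mg/kg in 0.5% methylcellulose. Plasma and cortex collected at 3 h. Cortex homogenized in saline. Samples deproteinized with MeCN containing an internal standard, then diluted in ammonium formate/acetonitrile with 0.2% formic acid for analysis.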

[3] = Drug uptake in C57BL/6J mouse plasma at 6 mg/kg, po after 3 hrs by LC/MS/MS analysis; assay type: ADME, organism-based; outline: as §1
Cortex [4] = assay: Drug uptake in APP-transgenic Tg2576 mouse cortex at 3 to 6 mg/kg, po administered as single dose after 18 hrs by LC/MS/MS analysis; assay type: ADME, organism-based; details: in vivo, BLD = below limit of detection
Cortex [5] = assay: Drug uptake in APP-transgenic Tg2576 mouse cortex at 3 to 6 mg/kg, po administered as multiple dose by LC/MS/MS analysis; assay type: ADME, organism-based; details: in vivo
Plasma = assay: Drug uptake in APP-transgenic Tg2576 mouse plasma at 3 to 6 mg/kg, po administered as multiple dose by LC/MS/MS analysis; assay type: ADME, organism-based; details: in vivo

Compound | chromatographic logD [1] | further results
COc1cc(-c2nnc3n2CCCC3(Cc2ccc(F)c(F)c2)C(=O)N(C)CC(F)(F)F)ccc1-c1cnc(C)o1 (configuration not stated) | 2.9 | –
COc1cc(-c2nnc3n2CCCC32OCc3c(Cl)cccc3N(CC(F)(F)F)C2=O)ccc1-c1cnc(C)o1 (configuration not stated) | 2.8 | –
COc1cc(-c2nnc3n2CCCC32COc3ccccc3N(CC(F)(F)F)C2=O)ccc1-c1cnc(C)o1 (configuration not stated) | 2.5 | –
COc1cc(-c2nnc3n2CCCC3(Oc2ccc(F)c(F)c2)C(C)(C)O)ccc1-c1cnc(C)o1 (configuration not stated) | 2.8 | –
COc1cc(-c2nnc3n2CCCC3(Oc2cc(F)c(F)c(F)c2)C(C)(C)O)ccc1-c1cnc(C)o1 (configuration not stated) | 3.2 | –
COc1cc(-c2nnc3n2CCCC32OCc3c(cccc3C(F)(F)F)N(CC(F)(F)F)C2=O)ccc1-c1cnc(C)o1 (configuration not stated) | 2.9 | –
COc1cc(-c2nnc3n2CCCC32C(=O)N(CC(F)(F)F)c3ccccc32)ccc1-c1cnc(C)o1 (configuration not stated) | 2.2 | –
COc1cc(-c2nnc3n2CCCC3(Cc2ccc(F)c(F)c2)C(=O)NCC(F)(F)F)ccc1-c1cnc(C)o1 (configuration not stated) | 3 | –
COc1cc(-c2nnc3n2CCC[C@]3(Oc2cc(F)c(F)c(F)c2)C(C)(C)O)ccc1-c1cnc(C)o1 | 3.2 | concentration at 3 h [2]: 677 ng/g; concentration at 3 h [3]: 3310 ng/mL; Drug uptake (Cortex [4]): BLD; Drug uptake (Cortex [5]): Not Active; Drug uptake (Plasma): Not Active
COc1cc(-c2nnc3n2CCC[C@@]3(Oc2cc(F)c(F)c(F)c2)C(C)(C)O)ccc1-c1cnc(C)o1 | 3.2 | –
COc1cc(-c2nnc3n2CCCC32OCc3ccccc3N(CC(F)(F)F)C2=O)ccc1-c1cnc(C)o1 (configuration not stated) | 2.2 | –
COc1cc(-c2nnc3n2CCCC32Cc3ccccc3N(CC(F)(F)F)C2=O)ccc1-c1cnc(C)o1 (configuration not stated) | 2.4 | –

Continued, in another order:

chromatographic logD [1] | Compound | further results
3.7 | COc1cc(-c2nnc3n2CCCC3(OC)c2ccc(Cl)c(Cl)c2)ccc1-c1cnc(C)o1 (configuration not stated) | –
2.6 | COc1cc(-c2nnc3n2CCCC3(Cc2ccc(F)c(F)c2)C(C)=O)ccc1-c1cnc(C)o1 (configuration not stated) | –
2.5 | COc1cc(-c2nnc3n2CCCC3(CO)Cc2ccc(F)c(F)c2)ccc1-c1cnc(C)o1 (configuration not stated) | –
2.9 | COc1cc(-c2nnc3n2CCCC3(O)c2ccc(Cl)c(Cl)c2)ccc1-c1cnc(C)o1 (configuration not stated) | –
2.9 | COc1cc(-c2nnc3n2CCCC3(c2ccc(F)c(F)c2)C(C)(C)O)ccc1-c1cnc(C)o1 (configuration not stated) | –
3.7 | COc1cc(-c2nnc3n2CCCC3(c2ccc(Cl)c(Cl)c2)C(C)(C)O)ccc1-c1cnc(C)o1 (configuration not stated) | –
2.3 | COc1cc(-c2nnc3n2CCCC3(Cc2ccc(F)c(F)c2)C(N)=O)ccc1-c1cnc(C)o1 (configuration not stated) | –
3.1 | COc1cc(-c2nnc3n2CCCC3(CN)c2ccc(Cl)c(Cl)c2)ccc1-c1cnc(C)o1 (configuration not stated) | –
3.2 | COc1cc(-c2nnc3n2CCCC3(CNC(C)=O)c2ccc(Cl)c(Cl)c2)ccc1-c1cnc(C)o1 (configuration not stated) | –
3 | COc1cc(-c2nnc3n2CCCC3(Cc2ccc(F)c(F)c2)C(C)(C)O)ccc1-c1cnc(C)o1 (configuration not stated) | –
